Test results from ChEMBL document CHEMBL5634209, “Computational design, synthesis, and assessment of 3-(4-(4-(1,3,4-oxadiazol-2-yl)-1H-imidazol-2-yl)phenyl)-1,2,4-oxadiazole derivatives as effective epidermal growth factor receptor inhibitors: a prospective strategy for anticancer therapy” (RSC Med Chem, 2024).

Legend:
[1] = Selectivity index, ratio of IC50 for cytotoxicity against African green monkey Vero cells to IC50 for antiproliferative activity against human PC-3 cells; type: toxicity, cell-based; conditions: Vero cells versus PC-3 cells, read-out: Ratio IC50
PC-3 = assay: Antiproliferative activity against human PC-3 cells assessed as reduction in cell viability measured after 48 hrs by MTT assay; type: functional, cell-based; conditions: PC-3, 48 h
In short: (§1)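 Cells were grown at 37 °C in 5% CO2 in medium with 10% FBS: RPMI-1640 for A549, DU-145 and HepG2, and DMEM/F12 for PC-3. They were seeded at 5×10^3/well. At 70–80% confluence they were exposed to a concentration range diluted from a 60 mM DMSO stock for 48 h at 37 °C, with 0.1% DMSO as vehicle. MTT 5 mg/mL stock was added for 4 h, formazan dissolved in DMSO, A570 read, and % inhibition calculated against control. IC50 was taken from the concentration series.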

HepG2 = assay: Antiproliferative activity against human HepG2 cells assessed as reduction in cell viability measured after 48 hrs by MTT assay; type: functional, cell-based; conditions: HepG2, 48 h; in short: as §1
[2] = Selectivity index, ratio of IC50 for cytotoxicity against African green monkey Vero cells to IC50 for antiproliferative activity against human HepG2 cells; type: toxicity, cell-based; conditions: Vero cells versus HepG2 cells, read-out: Ratio IC50
A549 = assay: Antiproliferative activity against human A549 cells assessed as reduction in cell viability measured after 48 hrs by MTT assay; type: functional, cell-based; conditions: A549, 48 h; in short: as §1
[3] = Selectivity index, ratio of IC50 for cytotoxicity against African green monkey Vero cells to IC50 for antiproliferative activity against human A549 cells; type: toxicity, cell-based; conditions: Vero cells versus A549 cells, read-out: Ratio IC50
[4] = Cytotoxicity against African green monkey Vero cells assessed as reduction in cell viability measured after 48 hrs by MTT assay; type: toxicity, cell-based; conditions: African green monkey (Chlorocebus sabaeus)
[5] = Selectivity index, ratio of IC50 for cytotoxicity against African green monkey Vero cells to IC50 for antiproliferative activity against human DU-145 cells; type: toxicity, cell-based; conditions: Vero cells versus DU-145 cells, read-out: Ratio IC50
DU-145 = assay: Antiproliferative activity against human DU-145 cells assessed as reduction in cell viability measured after 48 hrs by MTT assay; type: functional, cell-based; conditions: DU-145, 48 h; in short: as §1
[6] = biological target: Epidermal growth factor receptor (Homo sapiens, UniProt P00533); assay: Inhibition of wild type EGFR (unknown origin) incubated for 40 mins by Kinase Glo Max reagent based luminescence analysis
Epidermal growth factor receptor (Homo sapiens, UniProt P00533), sequence (P00533 whole entry): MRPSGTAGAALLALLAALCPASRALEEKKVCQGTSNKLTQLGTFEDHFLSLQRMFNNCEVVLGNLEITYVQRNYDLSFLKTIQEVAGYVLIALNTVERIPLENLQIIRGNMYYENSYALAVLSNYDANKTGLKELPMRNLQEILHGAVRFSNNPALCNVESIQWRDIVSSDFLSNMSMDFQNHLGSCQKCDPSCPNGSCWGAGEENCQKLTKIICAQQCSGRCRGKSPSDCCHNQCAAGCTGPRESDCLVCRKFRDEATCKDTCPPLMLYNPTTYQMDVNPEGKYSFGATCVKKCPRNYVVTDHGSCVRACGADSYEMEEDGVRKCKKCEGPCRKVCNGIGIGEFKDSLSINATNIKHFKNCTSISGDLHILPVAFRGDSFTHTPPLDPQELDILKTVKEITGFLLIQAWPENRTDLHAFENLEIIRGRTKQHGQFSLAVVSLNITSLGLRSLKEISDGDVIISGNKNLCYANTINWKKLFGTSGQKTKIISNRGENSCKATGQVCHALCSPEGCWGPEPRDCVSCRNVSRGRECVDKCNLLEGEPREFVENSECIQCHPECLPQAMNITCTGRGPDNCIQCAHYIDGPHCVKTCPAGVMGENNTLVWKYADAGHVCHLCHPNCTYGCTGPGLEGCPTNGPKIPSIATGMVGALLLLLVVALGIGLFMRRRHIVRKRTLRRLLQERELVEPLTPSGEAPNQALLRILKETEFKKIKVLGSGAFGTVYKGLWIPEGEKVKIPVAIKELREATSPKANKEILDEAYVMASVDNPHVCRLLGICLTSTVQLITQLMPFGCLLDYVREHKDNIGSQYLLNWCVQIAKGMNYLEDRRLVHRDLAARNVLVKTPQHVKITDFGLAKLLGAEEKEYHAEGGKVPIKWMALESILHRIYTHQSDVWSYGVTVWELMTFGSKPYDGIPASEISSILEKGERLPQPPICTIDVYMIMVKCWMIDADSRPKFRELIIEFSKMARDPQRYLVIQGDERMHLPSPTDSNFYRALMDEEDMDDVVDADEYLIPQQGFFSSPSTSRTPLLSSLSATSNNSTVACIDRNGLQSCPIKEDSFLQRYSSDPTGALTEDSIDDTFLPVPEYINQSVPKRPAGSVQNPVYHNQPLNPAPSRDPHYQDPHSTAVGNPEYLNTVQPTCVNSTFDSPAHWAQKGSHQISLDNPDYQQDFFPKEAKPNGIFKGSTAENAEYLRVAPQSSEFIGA

[7] = biological target: Epidermal growth factor receptor (Homo sapiens, UniProt P00533, T790M); assay: Inhibition of EGFR T790M mutant (unknown origin) incubated for 40 mins by Kinase Glo Max reagent based luminescence analysis
Epidermal growth factor receptor (Homo sapiens, UniProt P00533, T790M), sequence (P00533 25-1210 T790M limits assumed): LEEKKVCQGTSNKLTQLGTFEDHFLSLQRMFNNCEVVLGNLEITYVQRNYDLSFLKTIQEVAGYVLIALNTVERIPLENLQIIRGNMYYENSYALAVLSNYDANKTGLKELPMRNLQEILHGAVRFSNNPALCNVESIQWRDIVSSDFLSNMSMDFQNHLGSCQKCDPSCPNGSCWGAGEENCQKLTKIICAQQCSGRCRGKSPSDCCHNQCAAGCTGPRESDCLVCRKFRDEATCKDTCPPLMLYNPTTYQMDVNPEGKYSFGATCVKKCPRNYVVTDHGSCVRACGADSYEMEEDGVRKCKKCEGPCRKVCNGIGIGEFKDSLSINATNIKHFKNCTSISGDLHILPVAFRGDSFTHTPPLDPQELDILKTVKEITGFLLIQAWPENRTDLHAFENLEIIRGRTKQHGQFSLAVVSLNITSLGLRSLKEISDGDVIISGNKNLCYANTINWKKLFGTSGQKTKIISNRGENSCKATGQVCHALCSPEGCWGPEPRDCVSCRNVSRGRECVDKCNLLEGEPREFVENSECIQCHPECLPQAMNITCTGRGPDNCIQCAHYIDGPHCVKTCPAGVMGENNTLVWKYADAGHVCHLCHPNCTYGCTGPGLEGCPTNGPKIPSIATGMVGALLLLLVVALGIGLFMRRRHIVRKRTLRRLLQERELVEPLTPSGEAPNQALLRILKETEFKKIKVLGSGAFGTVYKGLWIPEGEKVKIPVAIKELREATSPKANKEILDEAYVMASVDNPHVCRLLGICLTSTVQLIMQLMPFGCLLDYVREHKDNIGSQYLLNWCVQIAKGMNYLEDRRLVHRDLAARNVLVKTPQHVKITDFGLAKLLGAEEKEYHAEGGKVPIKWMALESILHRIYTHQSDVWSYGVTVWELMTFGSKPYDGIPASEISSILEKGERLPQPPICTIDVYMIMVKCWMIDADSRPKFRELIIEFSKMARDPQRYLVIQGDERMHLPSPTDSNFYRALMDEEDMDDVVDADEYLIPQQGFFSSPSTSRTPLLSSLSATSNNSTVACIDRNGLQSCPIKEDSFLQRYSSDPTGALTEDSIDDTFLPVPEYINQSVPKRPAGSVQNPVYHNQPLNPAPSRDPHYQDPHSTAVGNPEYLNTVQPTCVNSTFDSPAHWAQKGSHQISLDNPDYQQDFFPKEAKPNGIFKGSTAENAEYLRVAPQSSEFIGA

| SMILES | IC50 (PC-3) [µM] | IC50 (HepG2) [µM] | IC50 (A549) [µM] | IC50 (DU-145) [µM] | IC50 [6] [µM] | IC50 [7] [µM] | selectivity ratio [1] | selectivity ratio [2] | selectivity ratio [3] | IC50 at 48 h [4] [µM] | selectivity ratio [5] |
| --- | --- | --- | --- | --- | --- | --- | --- | --- | --- | --- | --- |
| Clc1ccc(-c2nc(-c3ccc(-c4nc(-c5nnc(-c6ccncc6)o5)c[nH]4)cc3)no2)cc1 | 4.58 | 5.78 | 4.84 | – | – | – | 5.46 | 4.32 | 5.16 | > 25 | – |
| O=[N+]([O-])c1ccc(-c2nc(-c3ccc(-c4nc(-c5nnc(-c6ccncc6)o5)c[nH]4)cc3)no2)cc1 | 2.23 | 5.33 | – | 3.81 | – | – | 8.96 | 4.5 | – | > 24 | 6.29 |
| N#Cc1ccc(-c2nc(-c3ccc(-c4nc(-c5nnc(-c6ccncc6)o5)c[nH]4)cc3)no2)cc1 | – | 6.99 | 8.21 | – | – | – | – | 3.29 | 2.8 | > 23 | – |
| COc1cc([C@@H]2c3cc4c(cc3[C@@H](O[C@@H]3O[C@@H]5CO[C@@H](C)O[C@H]5[C@H](O)[C@H]3O)[C@H]3COC(=O)[C@H]23)OCO4)cc(OC)c1O [ETOPOSIDE] | 2.39 | 2.11 | 3.08 | 1.97 | – | – | 10.5 | 11.8 | 8.11 | > 25 | 12.7 |

Continued by falling IC50 (HepG2), values first:

| IC50 (PC-3) [µM] | IC50 (HepG2) [µM] | IC50 (A549) [µM] | IC50 (DU-145) [µM] | IC50 [6] [µM] | IC50 [7] [µM] | SMILES | selectivity ratio [1] | selectivity ratio [2] | selectivity ratio [3] | IC50 at 48 h [4] [µM] | selectivity ratio [5] |
| --- | --- | --- | --- | --- | --- | --- | --- | --- | --- | --- | --- |
| 6.22 | 3.61 | 5.49 | – | – | – | O=[N+]([O-])c1cc(-c2nc(-c3ccc(-c4nc(-c5nnc(-c6ccncc6)o5)c[nH]4)cc3)no2)cc([N+](=O)[O-])c1 | 4.01 | 6.92 | 4.55 | > 25 | – |
| 0.98 | 0.273 | 0.86 | 0.88 | 0.217 | 1.23 | COc1cc(OC)cc(-c2nc(-c3ccc(-c4nc(-c5nnc(-c6ccncc6)o5)c[nH]4)cc3)no2)c1 | 15.3 | 54.9 | 17.4 | > 15 | 17 |
